In brackets after ≈: the same amount, converted by molar mass.
What was measured:
[1] = Solubility of the compound in water measured after 18 hrs by UV-vis spectroscopic method; format: physicochemical
Procedure, shortened: (§1)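 Saturated suspensions prepared at 100 µM in water, 100 µM in PBS, 200 µM in PBS + 10% DMSO and 10 mM in PBS + 50% DMSO. Held 18 h at 25°C, passed through a 0.2 µm filter, then quantified by UV-Vis absorbance at 312 nm using the calculated extinction coefficient.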

[2] = Drug uptake in BALB/c mouse plasma at 20 mg/kg, po measured after 0.5 hrs by LC-MS method; format: ADME, organism-based
Procedure, shortened: (§2)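 BALB/c mice dosed either free (8% DMSO; 1 mg/kg IV or 20 mg/kg oral), or 20 mg/kg oral in 50% w/v hydroxypropyl-β-cyclodextrin, or 20 mg/kg oral in 25% cyclodextrins plus 50% PEG 400. Serial submandibular blood samples stored at -20°C. Plasma measured by isocratic LC-MS (acetonitrile:water 80:20, 0.2 ml/min), quantifier transition m/z 315.0>161.0.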

[3] = Drug uptake in BALB/c mouse plasma at 20 mg/kg, po as cyclodextrin/PEG400 formulation measured after 3 hrs by LC-MS method; format: ADME, organism-based; procedure, shortened: as §2
CYP1A2 = biological target: T1, CYP1A2 (Homo sapiens, UniProt P05177); experiment: Inhibition of human CYP1A2 expressed in baculovirus-infected insect cells at 10 uM using Luciferin-1A2 as substrate in presence of NADPH by P450-Glo luminescence assay relative to control; format: ADME; conditions: probe Luciferin-1A2
T1 sequence (P05177 whole entry): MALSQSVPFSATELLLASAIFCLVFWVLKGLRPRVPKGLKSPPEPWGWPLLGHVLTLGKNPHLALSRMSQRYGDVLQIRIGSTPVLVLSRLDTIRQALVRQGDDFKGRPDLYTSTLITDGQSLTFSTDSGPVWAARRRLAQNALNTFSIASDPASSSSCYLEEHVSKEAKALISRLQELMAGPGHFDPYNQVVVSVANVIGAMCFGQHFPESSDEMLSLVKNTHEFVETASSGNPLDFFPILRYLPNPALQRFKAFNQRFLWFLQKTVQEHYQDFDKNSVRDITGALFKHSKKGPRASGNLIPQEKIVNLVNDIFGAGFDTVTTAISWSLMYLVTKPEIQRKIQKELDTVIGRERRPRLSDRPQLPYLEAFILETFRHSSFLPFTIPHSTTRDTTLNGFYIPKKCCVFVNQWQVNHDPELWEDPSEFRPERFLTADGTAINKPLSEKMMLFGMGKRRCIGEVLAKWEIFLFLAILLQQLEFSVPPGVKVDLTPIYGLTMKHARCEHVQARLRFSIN
Procedure, shortened: (§3)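 CYP enzymes as microsomal preparations from baculovirus-infected insect cells, run on the P450-Glo luminogenic substrate platform. A fall in light output indicates inhibition.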

[4] = Drug uptake in BALB/c mouse plasma at 20 mg/kg, po measured after 0.75 hrs by LC-MS method; format: ADME, organism-based; procedure, shortened: as §2
[5] = Drug uptake in BALB/c mouse plasma at 20 mg/kg, po as cyclodextrin/PEG400 formulation measured after 0.75 hrs by LC-MS method; format: ADME, organism-based; procedure, shortened: as §2
[6] = Drug uptake in BALB/c mouse plasma at 20 mg/kg, po as cyclodextrin/PEG400 formulation measured after 1 hr by LC-MS method; format: ADME, organism-based; procedure, shortened: as §2
[7] = Cytotoxicity against human A549 cells assessed as cell growth by Cell titer-Glo assay; format: cell-based
Procedure, shortened: (§4)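 A549 and WI-38 cells grown in DMEM with 10% v/v FCS, streptomycin 100 µg/ml and penicillin G 100 U/ml. Cell number read as cellular ATP by CellTiter-Glo luminescence. Growth 60–100% scored non-cytotoxic, 0–60% cytostatic, below 0 cytotoxic.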

[8] = Cytotoxicity against human A549 cells assessed as cell growth at 10 uM by Cell titer-Glo assay relative to control; format: cell-based; conditions: read-out: Activity; procedure, shortened: as §4
[9] = Solubility of the compound in phosphate buffered saline measured after 18 hrs by UV-vis spectroscopic method; format: physicochemical; procedure, shortened: as §1
Cytochrome P450 2D6 = Cytochrome P450 2D6 (Homo sapiens, UniProt P10635); experiment: Inhibition of human CYP2D6 expressed in baculovirus-infected insect cells using Luciferin-ME EGE as substrate in presence of NADPH by P450-Glo luminescence assay; format: ADME; procedure, shortened: as §3
[10] = Cytotoxicity against human […] cells assessed as cell growth at 10 uM by Cell titer-Glo assay relative to control; format: cell-based; conditions: WI-38 cells, read-out: Activity; procedure, shortened: as §4
[11] = Drug uptake in BALB/c mouse plasma at 1 mg/kg, iv measured after 180 mins by LC-MS method; format: ADME, organism-based; procedure, shortened: as §2
786-0 = experiment: Mitochondrial toxicity in human 786-O cells at 10 uM by mitotracker red chloromethyl-Xrosamine staining based-uptake method relative to control; format: cell-based; conditions: 786-0, 10 µM
Procedure, shortened: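 786-O renal carcinoma cells kept in RPMI-1640 with 2 mM glutamine, 10% v/v FCS, streptomycin 100 µg/ml and penicillin G 100 U/ml. Mitochondrial toxicity monitored by MitoTracker Red CMXRos uptake with high-content imaging.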

[12] = Solubility of the compound in phosphate buffered saline with 10% DMSO measured after 18 hrs by UV-vis spectroscopic method; format: physicochemical; procedure, shortened: as §1
[13] = test system: Trypanosoma brucei brucei; experiment: Anti-parasitic activity against bloodstream form of Trypanosoma brucei brucei Lister 427 at 10 uM after 72 hrs by resazurin-based assay relative to control; format: functional; conditions: Lister 427, 72 h
Procedure, shortened: (§5)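 Bloodstream-form T. brucei, modified resazurin-based viability assay. EC50 is the arithmetic mean of at least two independent determinations, each run in triplicate.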

[14] = Drug uptake in BALB/c mouse plasma at 1 mg/kg, iv measured after 60 mins by LC-MS method; format: ADME, organism-based; procedure, shortened: as §2
Cytochrome P450 2C9 = Cytochrome P450 2C9 (Homo sapiens, UniProt P11712); experiment: Inhibition of human CYP2C9 expressed in baculovirus-infected insect cells using Luciferin-H as substrate in presence of NADPH by P450-Glo luminescence assay
[15] = Half-life in BALB/c mouse at 20 mg/kg, po as cyclodextrin formulation by LC-MS method; format: ADME, organism-based; conditions: in vivo; procedure, shortened: as §2
[16] = Drug uptake in BALB/c mouse plasma at 1 mg/kg, iv measured after 15 mins by LC-MS method; format: ADME, organism-based; procedure, shortened: as §2
[17] = test system: Trypanosoma brucei brucei; experiment: Anti-parasitic activity against bloodstream form of Trypanosoma brucei brucei Lister 427 after 72 hrs by resazurin-based assay; format: functional; conditions: Lister 427, 72 h; procedure, shortened: as §5
[18] = Drug uptake in BALB/c mouse plasma at 20 mg/kg, po measured after 1 hr by LC-MS method; format: ADME, organism-based; procedure, shortened: as §2
[19] = Drug uptake in BALB/c mouse plasma at 20 mg/kg, po measured after 0.25 hrs by LC-MS method; format: ADME, organism-based; procedure, shortened: as §2
[20] = Half-life in BALB/c mouse at 1 mg/kg, iv by LC-MS method; format: ADME, organism-based; conditions: in vivo; procedure, shortened: as §2
[21] = Lipophilicity, log P of the compound; format: physicochemical; conditions: octanol/water
Aurora kinase B = Aurora kinase B (Homo sapiens, UniProt Q96GD4); experiment: Inhibition of N-terminal-GST-tagged recombinant full length human Aurora B expressed in baculovirus infected Sf9 cells at 10 uM using native Swine Myelin Basic Protein as substrate measured after 60 mins by ADP-Glo assay relative to control; conditions: probe native Swine Myelin Basic Protein
Procedure, shortened: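 Aurora B kinase activity measured by ADP-Glo, which detects ADP formed through a coupled luciferase luminescence read-out.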

Cytochrome P450 2C9, sequence (P11712 whole entry): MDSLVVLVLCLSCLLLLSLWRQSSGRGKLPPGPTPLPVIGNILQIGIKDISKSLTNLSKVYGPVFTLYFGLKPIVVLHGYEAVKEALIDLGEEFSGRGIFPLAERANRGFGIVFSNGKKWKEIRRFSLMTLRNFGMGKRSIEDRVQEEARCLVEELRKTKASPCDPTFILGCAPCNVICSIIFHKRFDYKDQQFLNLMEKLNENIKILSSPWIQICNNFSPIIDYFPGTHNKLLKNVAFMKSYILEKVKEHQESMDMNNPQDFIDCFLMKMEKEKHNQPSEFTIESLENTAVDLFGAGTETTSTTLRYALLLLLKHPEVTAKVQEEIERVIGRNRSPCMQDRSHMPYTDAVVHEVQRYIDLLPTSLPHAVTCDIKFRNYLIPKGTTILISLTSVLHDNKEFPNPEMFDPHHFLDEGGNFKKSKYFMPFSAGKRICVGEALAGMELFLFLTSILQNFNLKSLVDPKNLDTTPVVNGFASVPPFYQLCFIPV
Aurora kinase B, sequence (Q96GD4 whole entry): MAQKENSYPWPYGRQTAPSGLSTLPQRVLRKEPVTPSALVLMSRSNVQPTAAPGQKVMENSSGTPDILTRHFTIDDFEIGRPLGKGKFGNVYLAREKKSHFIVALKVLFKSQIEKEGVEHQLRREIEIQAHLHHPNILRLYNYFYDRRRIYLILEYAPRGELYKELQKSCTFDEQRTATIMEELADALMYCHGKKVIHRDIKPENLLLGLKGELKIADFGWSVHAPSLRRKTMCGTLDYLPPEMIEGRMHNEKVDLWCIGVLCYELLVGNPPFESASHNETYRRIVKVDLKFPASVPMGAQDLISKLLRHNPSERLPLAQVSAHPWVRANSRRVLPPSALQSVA
Cytochrome P450 2D6, sequence (P10635 whole entry): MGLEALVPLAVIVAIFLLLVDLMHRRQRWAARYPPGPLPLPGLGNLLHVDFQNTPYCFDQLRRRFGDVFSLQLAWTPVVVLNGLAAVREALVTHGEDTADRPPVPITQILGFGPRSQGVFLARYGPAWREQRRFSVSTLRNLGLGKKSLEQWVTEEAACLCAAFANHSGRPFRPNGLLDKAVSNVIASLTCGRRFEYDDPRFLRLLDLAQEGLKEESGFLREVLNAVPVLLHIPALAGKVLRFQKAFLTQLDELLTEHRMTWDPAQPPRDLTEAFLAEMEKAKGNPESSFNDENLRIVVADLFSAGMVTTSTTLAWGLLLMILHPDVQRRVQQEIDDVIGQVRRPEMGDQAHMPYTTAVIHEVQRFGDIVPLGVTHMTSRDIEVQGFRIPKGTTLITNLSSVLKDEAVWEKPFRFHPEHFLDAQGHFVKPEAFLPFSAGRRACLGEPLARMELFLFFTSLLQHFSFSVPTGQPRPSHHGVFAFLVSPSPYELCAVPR

solubility at 18 h [1]: 0.91 µM (≈ 0.286 µg/mL)
concentration at 0.5 h [2]: 49 nM
concentration at 3 h [3]: 6 nM
inhibition at 10 µM (CYP1A2): 98%
concentration at 0.75 h [4]: 12 nM
concentration at 0.75 h [5]: 11 nM
concentration at 1 h [6]: 18 nM
solubility at 18 h [9]: 2.37 µM (≈ 0.745 µg/mL)
IC50 (Cytochrome P450 2D6): 6.8 µM
concentration at 3 h [11]: 5 nM
solubility at 18 h [12]: 11.4 µM (≈ 3.59 µg/mL)
concentration at 1 h [14]: 21 nM
IC50 (Cytochrome P450 2C9): 42.1 µM
half-life [15]: 36.7 min
concentration at 0.25 h [16]: 74 nM
EC50 [17]: 4.2 µM
concentration at 1 h [18]: 9 nM
concentration at 0.25 h [19]: 270 nM
half-life [20]: 62.5 min
logP [21]: 3.59
inhibition at 1 h, 10 µM (Aurora kinase B): -6.8%
SMILES: COc1cccc(/C=C/C(=O)c2cc(OC)c(OC)cc2O)c1
GI50 [7]: 12.4 µM
viability at 10 µM [8]: 95.5%
viability at 10 µM [10]: 96.1%
Activity (786-0): 3.6%
inhibition at 10 µM [13]: 100%

Source: ChEMBL document CHEMBL3997782, “Methoxylated 2'-hydroxychalcones as antiparasitic hit compounds” (Eur J Med Chem, 2017)
